Test [1] relates to MCF7. Briefly: Cytotoxicity against ERalpha-dependent human MCF7 cells assessed as reduction in cell viability incubated for 48 hrs by MTT assay. Type of test: functional, cell-based. Particulars: MCF7, 48 h. In short, it runs like this: (§1)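 Cells grown by standard culture protocols, then exposed for 48 h to serial concentrations (0.1, 1, 10, 100, 1000; unit not given) of each compound. Survival read by absorbance at 570 nm and expressed as % viability = A sample/A control ×100. IC50 fitted from concentration versus % survival; mean ± SEM of three independent values.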

Test [2] relates to MDA-MB-231. Briefly: Cytotoxicity against Non-ERalpha-dependent human MDA-MB-231 cells assessed as reduction in cell viability incubated for 48 hrs by MTT assay. Format: functional, cell-based. The note with it: MDA-MB-231, 48 h. In short, it runs like this: as §1
The subject of test [3] is MCF-10A. Nature of the test: Cytotoxicity against human MCF-10A cells assessed as reduction in cell viability incubated for 48 hrs by MTT assay. Format: cell-based. In short, it runs like this:
as §1

Test [4] concerns the target Serine/threonine-protein kinase pim-1 (Homo sapiens, UniProt P11309). Briefly: Inhibition of recombinant human GST-tagged PIM1 by ELISA. A digest of the protocol: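 PIM-1 kinase activity measured with the HTScan Pim-1 kinase assay kit, following the kit instructions. Compounds dissolved in DMSO and tested at four serial concentrations; IC50 derived from these.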
The test system of test [5] is MCF7. Briefly: Induction of apoptosis in human MCF7 cells assessed as early apoptotic cells at 5.61 uM incubated for 48 hrs by Annexin V-FITC/propidium iodide staining based flow cytometric analysis (reference value: 0.43 %). Format: functional.
Test [6] relates to MCF7. Nature of the test: Induction of apoptosis in human MCF7 cells assessed as late apoptotic cells at 5.61 uM incubated for 48 hrs by Annexin V-FITC/propidium iodide staining based flow cytometric analysis (reference value: 0.16 %). Type of test: functional.
For test [7], the system named is MCF7. Nature of the test: Induction of apoptosis in human MCF7 cells assessed as necrotic cells at 5.61 uM incubated for 48 hrs by Annexin V-FITC/propidium iodide staining based flow cytometric analysis (reference value: 1.05 %). Type of test: functional.
For test [8], the system named is MCF7. Briefly: Induction of cell cycle arrest in human MCF7 cells assessed as accumulation of cells at preG1 phase at 5.61 uM incubated for 48 hrs by propidium iodide staining based flow cytometric analysis (reference value: 1.64 %). Type of test: functional.
The test system of test [9] is MCF7. Briefly: Induction of cell cycle arrest in human MCF7 cells assessed as accumulation of cells at G0/G1 phase at 5.61 uM incubated for 48 hrs by propidium iodide staining based flow cytometric analysis (reference value: 43.92 %). Format: functional.
Test [10] has as its system MCF7. Briefly: Induction of cell cycle arrest in human MCF7 cells assessed as accumulation of cells at G2/M phase at 5.61 uM incubated for 48 hrs by propidium iodide staining based flow cytometric analysis (reference value: 12.26 %). Format: functional.
A short description of test [11]: Upregulation of P53 gene expression in human MCF7 cells at 5.61 uM incubated for 48 hrs by RT-PCR analysis relative to control. Type of test: functional.
A short description of test [12]: Upregulation of MDM2 gene expression in human MCF7 cells at 5.61 uM incubated for 48 hrs by RT-PCR analysis relative to control. Format: functional.
Test [13] can be described thus: Upregulation of PUMA gene expression in human MCF7 cells at 5.61 uM incubated for 48 hrs by RT-PCR analysis relative to control. Format: functional.
Test [14] concerns MCF7. Nature of the test: Induction of apoptosis in human MCF7 cells assessed as fold increase in caspase-3 gene expression at 5.61 uM incubated for 48 hrs by RT-PCR analysis relative to control. Format: functional.
Test [15] relates to MCF7. Nature of the test: Induction of apoptosis in human MCF7 cells assessed as fold increase in caspase-9 gene expression at 5.61 uM incubated for 48 hrs by RT-PCR analysis relative to control. Format: functional.
In test [16] the test system is MCF7. Nature of the test: Induction of apoptosis in human MCF7 cells assessed as fold decrease in BCL2 gene expression at 5.61 uM incubated for 48 hrs by RT-PCR analysis relative to control. Format: functional.
Test [17] in a line: Downregulation of PIM1 gene expression in human MCF7 cells at 5.61 uM incubated for 48 hrs by RT-PCR analysis relative to control. Type of test: functional.
Test [18] deals with MCF7. Nature of the test: Induction of apoptosis in human MCF7 cells assessed as increase in total apoptotic cells at 5.61 uM incubated for 48 hrs by Annexin V-FITC/propidium iodide staining based flow cytometric analysis relative to control. Type of test: functional.
For test [19], the system named is MCF7. Briefly: Induction of apoptosis in human MCF7 cells assessed as increase in necrotic cells at 5.61 uM incubated for 48 hrs by Annexin V-FITC/propidium iodide staining based flow cytometric analysis relative to control. Format: functional.

Each structure is given as a SMILES string.

Serine/threonine-protein kinase pim-1, sequence (P11309 whole entry): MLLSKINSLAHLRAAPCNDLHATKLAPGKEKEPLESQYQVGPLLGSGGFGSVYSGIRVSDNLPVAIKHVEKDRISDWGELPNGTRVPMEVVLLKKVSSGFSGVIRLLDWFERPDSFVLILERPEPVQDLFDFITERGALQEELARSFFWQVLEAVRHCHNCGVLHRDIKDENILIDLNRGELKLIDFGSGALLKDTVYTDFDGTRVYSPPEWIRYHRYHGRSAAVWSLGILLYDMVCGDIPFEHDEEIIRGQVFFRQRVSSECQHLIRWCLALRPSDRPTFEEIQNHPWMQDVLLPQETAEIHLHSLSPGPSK

Consider `N#Cc1c(N)nc2nn3c4ccc5ccccc5c4nnc3c2c1-c1ccc(-c2c(C#N)c(N)nc3nn4c(nnc5ccc6ccccc6c54)c23)cc1`, for which the IC50 in test [1] is 11.4 µM; in test [2] it was 43.7 µM.

Take `CC(=O)c1nnc2c3c(-c4ccccc4Cl)c(C#N)c(O)nc3nn2c1C`: the concentration for half-maximal inhibition (IC50) in [1] was found to be 14.8 µM; in test [2], 20.8 µM.

Turning to `N#Cc1c(N)nc2[nH]nc(N)c2c1-c1ccc(-c2c(C#N)c(N)nc3[nH]nc(N)c23)cc1`, the half-inhibitory concentration (IC50) in [1] was 17.9 µM; in [2] it was 35.7 µM; in test [3], 43.6 µM.

Regarding `N#Cc1c(-c2ccccc2Cl)c2c(nn3c4ccc(O)cc4nnc23)[nH]c1=O`, the IC50 was 10 µM in test [1], 24.7 µM in test [2], not below 50 µM in test [3] and 0.112 µM in [4].

Consider `N#Cc1c(N)nc(Sc2ccccc2)c(C#N)c1-c1ccc(-c2c(C#N)c(N)nc(Sc3ccccc3)c2C#N)cc1`, for which the concentration for half-maximal inhibition (IC50) in [1] was determined as 16.8 µM; in [3], 48.7 µM.

In the case of `N#Cc1nnc2c3c(-c4ccccc4Cl)c(C#N)c(O)nc3nn2c1O`, the 50% inhibitory concentration (IC50) in [1] is 27.5 µM; in test [2], 10.6 µM.

Regarding `N#Cc1c(N)nc2[nH]nc(N)c2c1-c1ccccc1Cl`, the values for the IC50 in test [1] and in test [3] were 36.6 µM and 20.6 µM, respectively.

For the molecule `N#Cc1c(-c2ccccc2Cl)c2c(N/N=C3\C=CC(=O)c4ccccc43)n[nH]c2[nH]c1=O`, the IC50 is 8.71 µM in [1], not below 50 µM in [2], not below 50 µM in test [3] and 0.095 µM in [4].

Take `N#Cc1c(N)nc2[nH]nc(N)c2c1-c1cccc(Cl)c1`: in test [1], the IC50 was not below 50 µM.

For the molecule `Cn1nc(N)c2c(-c3ccccc3Cl)c(C#N)c(N)nc21`, the 50% inhibitory concentration (IC50) in test [3] is 53.7 µM.

With `N#Cc1c(-c2ccccc2Cl)c2c(nn3c4ccc5ccccc5c4nnc23)[nH]c1=O`, the IC50 in test [1] was not below 50 µM; in test [2], 9.76 µM.

With `N#Cc1nnc2c3c(-c4ccccc4Cl)c(C#N)c(=O)[nH]c3nn2c1N`, the IC50 is 6.98 µM in [1], not below 50 µM in test [2], not below 50 µM in test [3] and 0.043 µM in test [4].

With `CCOC(=O)c1nnc2c3c(-c4ccccc4Cl)c(C#N)c(=O)[nH]c3nn2c1O`, the half-inhibitory concentration (IC50) in test [1] turned out to be 5.61 µM; in test [2], 38.7 µM; in test [3], 46.8 µM; in [4], 0.026 µM. Further, the Activity worked out at 3.93% in [5]; 16.29% in test [6]; 11.03% in [7]; 31.25% in [8]; 35.66% in [9]; 34.58% in test [10]. In addition, the “fold change (FC)” value in test [11] worked out at 4.2; in test [12], 3.9; in test [13], 6.32; in test [14] it was 7.9; in test [15], 6.56; in test [16], 0.41. Besides, the “fold change (FC)” value was 0.25 in test [17], 19.17 in test [18] and 10.5 in test [19].

Take `Cn1nc(N)c2c(-c3ccc(-c4c(C#N)c(N)nc5c4c(N)nn5C)cc3)c(C#N)c(N)nc21`: the 50% inhibitory concentration (IC50) in test [1] and in [3] was not below 50 µM each time.

Turning to `N#Cc1c(O)nc2nn3c4cc(O)ccc4nnc3c2c1-c1ccccc1Cl`, the IC50 was 9.12 µM in test [1], 39.5 µM in test [2], not below 50 µM in test [3] and 0.087 µM in [4].

For `O=c1[nH]cc(F)c(=O)[nH]1` [FLUOROURACIL], the IC50 came out at 5.8 µM in test [1], 15.7 µM in test [2] and 39.7 µM in test [3].

(Values after ChEMBL document CHEMBL4699630, “Discovery of novel pyrazolo[3,4-b]pyridine scaffold-based derivatives as potential PIM-1 kinase inhibitors in breast cancer MCF-7 cells” (Bioorg Med Chem, 2020).)
